Marks after values point to notes of the source that are not given here.
Columns and labels:
[1] = system: Madin-Darby bovine kidney (MDBK) cells; assay: In vitro MTT cytotoxicity assay on MDBK cells; format: cell-based; details: MDBK cells; for Average cell viability (%) / Concentration that significantly reduced the viability of MDBK cells: 24 h, MTT; for Maximum non-toxic concentration: highest concentration with no significant effect on cell viability
Procedure, shortened: (§1)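 MDBK cells (NBL-1) were kept in MEM with 10% FBS and penicillin/streptomycin at 37 °C, 5% CO2, and passaged with Accutase at ~70% confluence. Cells were seeded at 2×10^4/well and grown 24 h. Test compound was added at final 0.1, 1, 10, 50 or 100 μM, with a DMSO solvent control, for 24 h. MTT was added for 2 h, formazan dissolved in 99% isopropanol, and A562 read. Viability = compound/DMSO ×100. Maximum non-toxic concentration = highest concentration with no significant viability effect. Three repeats.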

[2] = In vitro MTT cytotoxicity assay on MDBK cells; format: cell-based, bovine; details: bovine, MDBK cells (NBL-1 strain)
Procedure, shortened: as §1

[3] = system: E. tenella sporozoites; assay: In vitro viability assay for E. tenella sporozoites; format: cell-based, Eimeria tenella; details: for Sporozoite viability: 24 h, DMSO-treated group = 100%; for Potency of anti-parasitical effect against Eimeria parasites (category by IC50): criteria of Isah et al., 2016: high, moderate, low/no potency
Procedure, shortened: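 E. tenella OPU strain oocysts were sporulated in ~0.1% potassium dichromate at 28 °C and hypochlorite-treated. Sporocysts were excysted for 1–2 h at 41 °C in HBSS with 1% taurodeoxycholic acid and 0.25% trypsin. Sporozoites at 5×10^6/ml in phenol-red-free RPMI 1640 with antibiotics got test compound (screen 100 μM; IC50 range 1–100 μM) for 24 h at 37 °C, 5% CO2. Cell Count Reagent SF was then added for 3 h. Viability was expressed relative to DMSO = 100%.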

[4] = commercially available pure compounds at 100 μM

Row | Structure (SMILES) | Average cell viability (%) ([1]; 0.1 μM) | Average cell viability (%) ([1]; 1 μM) | Average cell viability (%) ([1]; 10 μM) | Average cell viability (%) ([1]; 50 μM) | Average cell viability (%) ([1]; 100 μM) | Maximum non-toxic concentration [1] | viability at 24 h, 0.1 µM [2] | viability at 24 h, 1 µM [2] | viability at 24 h, 10 µM [2] | viability at 24 h, 50 µM [2] | viability at 24 h, 100 µM [2] | Sporozoite viability ([3]; natural components at 100 μM) | Concentration that significantly reduced the viability of MDBK cells [1] | Potency of anti-parasitical effect against Eimeria parasites (category by IC50) [3] | Sporozoite viability [3, 4]
1 | COc1cc(CCc2ccccc2O)cc(OC)c1O [Component A-2, 4,2′-Dihydroxy-3,5-dimethoxydihydrostilbene] | 98.7% | 105.9% | 107.0% | 103.4% | 107.3% | 100 µM | – | – | – | – | – | – | – | – | –
2 | Oc1cc(O)c2c(c1)O[C@H](c1ccc(O)c(O)c1)[C@H](O)C2 [Component A-3, Epicatechin] | – | – | – | – | – | 100 µM | 103% | 91% | 92.3% | 109% | 108% | – | – | – | –
3 | O=c1c(O[C@@H]2O[C@H](CO)[C@@H](O)[C@H](O)[C@H]2O)c(-c2ccc(O)c(O)c2)oc2cc(O)cc(O)c12 [Component A-4, Isoquercitrin] | – | – | – | – | – | 100 µM | 98% | 110% | 104% | 109% | 104% | – | – | – | –
4 | Oc1cc(O)cc(/C=C/c2ccccc2)c1 [Component A-5, Pinosylvin] | – | – | – | – | – | 100 µM | 103% | 102% | 103% | 110% | 106% | – | – | – | –
5 | C[C@H]1[C@H](C)CC[C@]2(CO)CC[C@]3(C)C(=CC[C@@H]4[C@@]5(C)CC[C@H](O)C(C)(C)[C@@H]5CC[C@]43C)[C@H]12 [Component B-1, Uvaol] | – | – | – | – | – | 10 µM | 95.6% | 99.9% | 110% | 55.9% | 36.2% | – | – | – | –
6 | CC1(C)CC[C@]2(C)CC[C@]3(C)C(=CC[C@@H]4[C@@]5(C)CC[C@H](O)C(C)(C)[C@@H]5CC[C@]43C)[C@@H]2C1 [Component C-1, β-Amyrin] | – | – | – | – | – | 100 µM | 78.1% | 82.6% | 88.6% | 87.7% | 82.4% | no significant effect | – | – | –
7 | COc1ccc(-c2cc(=O)c3c(O)c(C)c(OC)cc3o2)cc1 [Component C-2, 8-Demethyleucalyptin] | 97.8% | 92.5% | 98.7% | 85.2* % | 80.8* % | 10 µM | – | – | – | – | – | – | – | – | –
8 | CC1(C)CC[C@]2(C(=O)O)CC[C@]3(C)C(=CC[C@@H]4[C@@]5(C)CC[C@H](O)C(C)(C)[C@@H]5CC[C@]43C)[C@@H]2C1 [Component C-5, Oleanolic acid] | – | – | – | – | – | 50 µM | 99.9% | 99.2% | 102% | 105% | 16.2% | – | 100 µM | high potency | –
9 | O=C(CCc1ccc(O)cc1)c1c(O)cc(O[C@@H]2O[C@H](CO)[C@@H](O)[C@H](O)[C@H]2O)cc1O [Component C-6, Trilobatin] | 89.1% | 90.7% | 91.4% | 92.9% | 93.6% | 100 µM | – | – | – | – | – | – | – | – | –
10 | O=C(CCc1ccc(O)cc1)c1c(O)cc(O)cc1O[C@@H]1O[C@H](CO)[C@@H](O)[C@H](O)[C@H]1O [Component C-7, Phlorhizin] | 87.9% | 90.9% | 98.2% | 95.8% | 107.4% | 100 µM | – | – | – | – | – | – | – | – | –
11 | O=C1C[C@@H](c2ccc(O)cc2)Oc2cc(O)cc(O)c21 [Component D-1, Naringenin] | – | – | – | – | – | 100 µM | 92.2% | 97.3% | 99.3% | 109% | 107% | – | – | – | –
12 | C[C@H]1[C@H](C)CC[C@]2(C(=O)O)CC[C@]3(C)C(=CC[C@@H]4[C@@]5(C)CC[C@H](O)C(C)(C)[C@@H]5CC[C@]43C)[C@H]12 [Component D-3, Ursolic acid] | – | – | – | – | – | 10 µM | 92.9% | 86.4% | 105% | -13.1% | -14.2% | – | – | low/no potency | –
13 | Oc1cc(O)c2c(c1)O[C@H](c1cc(O)c(O)c(O)c1)[C@@H](O)C2 [Component F-1, Gallocatechin] | – | – | – | – | – | 100 µM | 80.8% | 81.4% | 93.9% | 92.6% | 85.2% | – | – | – | –
14 | COC1OC(CO)C(O)C(O)C1O (stereo not drawn) [Component F-2, β-Methylglucoside] | 99.2% | 102.1% | 104.6% | 102.0% | 104.9% | 100 µM | – | – | – | – | – | – | – | – | –
15 | O=c1c(O[C@@H]2O[C@@H](CO)[C@H](O)[C@H]2O)c(-c2ccc(O)c(O)c2)oc2cc(O)cc(O)c12 [Component G-1, Avicularin] | – | – | – | – | – | 100 µM | 94.6% | 96.9% | 88.5% | 104% | 89.5% | – | – | – | –
16 | COc1cc(C)cc(O)c1 [Component H-1, 3-Methoxy-5-methylphenol] | – | – | – | – | – | 100 µM | 106% | 109% | 106% | 113% | 112% | – | – | – | –
17 | Cc1cc(O)cc(O)c1 [Component H-2, 5-Methylbenzene-1,3-diol] | – | – | – | – | – | 100 µM | 92% | 95.3% | 94.8% | 93.4% | 93.3% | – | – | – | –
18 | C[C@@H]1O[C@@H](O[C@H]2[C@H](O)[C@@H](O)[C@H](OC[C@H]3O[C@@H](OC(=O)[C@]45CCC(C)(C)C[C@H]4C4=CC[C@@H]6[C@@]7(C)CC[C@H](O[C@@H]8OC[C@H](O)[C@H](O)[C@H]8O[C@@H]8O[C@H](CO)[C@@H](O)[C@H](O)[C@H]8O)[C@@](C)(CO)[C@@H]7CC[C@@]6(C)[C@]4(C)CC5)[C@H](O)[C@@H](O)[C@@H]3O)O[C@@H]2CO)[C@H](O)[C@H](O)[C@H]1O [Component I-1, Cauloside G] | 100.7% | 103.3% | 103.7% | 97.0% | 89.4% | 100 µM | – | – | – | – | – | – | – | – | –
19 | OC[C@H]1O[C@@H](Oc2ccc(O)cc2)[C@H](O)[C@@H](O)[C@@H]1O [E−1, Arbutin] | – | – | – | – | – | 100 µM | 83.1% | 86.4% | 87.1% | 108% | 102% | – | – | – | –
20 | Oc1cc(O)c2c(c1)OC(c1ccc(O)c(O)c1)C(O)C2 (stereo not shown) [E−2, Catechin] | 101.1% | 102.5% | 109.8% | 104.9% | 114.0% | 100 µM | – | – | – | – | – | – | – | – | –
21 | CC[C@@H](C(=O)[C@@H](C)[C@@H](O)[C@H](C)CCc1ccc(C)c(O)c1C(=O)O)[C@H]1O[C@](CC)([C@H]2CC[C@](O)(CC)[C@H](C)O2)C[C@@H]1C [lasalocid, reference compound] | – | – | – | – | – | 1 µM | 107% | 110% | 54.3% | 1.1% | 0.4% | – | higher than 10 μM | – | –
22 | C[C@H]1[C@H](C)CC[C@]2(C)CC[C@]3(C)C(=CC[C@@H]4[C@@]5(C)CC[C@H](O)C(C)(C)[C@@H]5CC[C@]43C)[C@H]12 [α-amyrin, reference compound] | – | – | – | – | – | – | – | – | – | – | – | – | – | – | did not significantly reduce
23 | CC1(C)CC[C@]2(C)CC[C@]3(C)C(=CC[C@@H]4[C@@]5(C)CC[C@H](O)C(C)(C)[C@@H]5CC[C@]43C)[C@@H]2C1 [β-amyrin, reference compound] | – | – | – | – | – | – | – | – | – | – | – | – | – | – | did not significantly reduce

Reference: paper PMC11362645 (International Journal for Parasitology: Parasites and …, 2024)
